Results on four compounds are retold here after ChEMBL document CHEMBL4715736, “Identification of anticancer agents based on the thieno[2,3-b]pyridine and 1H-pyrazole molecular scaffolds” (2016).

Common to all, as to type: functional
Common to all, as to conditions: read-out: Activity

Experiment [1] relates to SNB-75. The experiment is described as follows: Growth inhibition of human SNB-75 cells assessed as cell growth at 10 uM incubated for 48 hrs by sulforhodamine B assay relative to control. The method, boiled down: (§1)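 Run by the NCI Developmental Therapeutics Program as part of its 60-line human tumour panel. Each compound tested at a single 10 µM dose. Growth expressed as % relative to untreated control cells (100%).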
(In general: Sulforhodamine B stains cellular protein and so reports cell mass.)

Experiment [2] deals with HOP-92. The experiment is described as follows: Growth inhibition of human HOP-92 cells assessed as cell growth at 10 uM incubated for 48 hrs by sulforhodamine B assay relative to control. A digest of the protocol: (§2)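 Submitted to the NCI Developmental Therapeutics Program for the NCI60 human tumour cell line panel. First screen at a single 10 µM concentration. Read-out is growth relative to untreated control cells set at 100%.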

Experiment [3] concerns UACC-62. The experiment is described as follows: Growth inhibition of human UACC-62 cells assessed as cell growth at 10 uM incubated for 48 hrs by sulforhodamine B assay relative to control. A digest of the protocol: as §1
Experiment [4] has as its system SF-268. The experiment is described as follows: Growth inhibition of human SF-268 cells assessed as cell growth at 10 uM incubated for 48 hrs by sulforhodamine B assay relative to control. The method, boiled down: as §1
In experiment [5] the test system is UACC-257. The experiment is described as follows: Growth inhibition of human UACC-257 cells assessed as cell growth at 10 uM incubated for 48 hrs by sulforhodamine B assay relative to control. A digest of the protocol:
as §1

The test system of experiment [6] is HCT-15. The experiment is described as follows: Growth inhibition of human HCT-15 cells assessed as cell growth at 10 uM incubated for 48 hrs by sulforhodamine B assay relative to control. The method, boiled down:
as §2

Experiment [7] concerns MDA-MB-231. The experiment is described as follows: Growth inhibition of human MDA-MB-231 cells assessed as cell growth at 10 uM incubated for 48 hrs by sulforhodamine B assay relative to control. A digest of the protocol: as §2
Experiment [8] concerns CAKI-1. The experiment is described as follows: Growth inhibition of human CAKI-1 cells assessed as cell growth at 10 uM incubated for 48 hrs by sulforhodamine B assay relative to control. The method, boiled down:
(§3)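 NCI Developmental Therapeutics Program NCI60 panel. Compounds that were active in the 10 µM one-dose screen went on to dose–response testing. Growth at each concentration is expressed relative to untreated control (100%). GI50 (concentration giving 50% of maximal inhibition of proliferation) and TGI (concentration giving total growth inhibition) were derived from the curves.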

In experiment [9] the test system is U-251. The experiment is described as follows: Growth inhibition of human U-251 cells assessed as cell growth at 10 uM incubated for 48 hrs by sulforhodamine B assay relative to control. A digest of the protocol: as §1
Experiment [10] relates to SNB-19. The experiment is described as follows: Growth inhibition of human SNB-19 cells assessed as cell growth at 10 uM incubated for 48 hrs by sulforhodamine B assay relative to control. The method, boiled down: as §1
Experiment [11] deals with K562. The experiment is described as follows: Growth inhibition of human K562 cells assessed as cell growth at 10 uM incubated for 48 hrs by sulforhodamine B assay relative to control. A digest of the protocol:
as §2

Experiment [12] concerns A498. The experiment is described as follows: Growth inhibition of human A498 cells assessed as cell growth at 10 uM incubated for 48 hrs by sulforhodamine B assay relative to control. A digest of the protocol: as §3
Experiment [13] concerns COLO 205. The experiment is described as follows: Growth inhibition of human COLO 205 cells assessed as cell growth at 10 uM incubated for 48 hrs by sulforhodamine B assay relative to control. A digest of the protocol: as §3
The subject of experiment [14] is NCI-H23. The experiment is described as follows: Growth inhibition of human NCI-H23 cells assessed as cell growth at 10 uM incubated for 48 hrs by sulforhodamine B assay relative to control. The method, boiled down: as §2
Experiment [15] concerns IGROV-1. The experiment is described as follows: Growth inhibition of human IGROV-1 cells assessed as cell growth at 10 uM incubated for 48 hrs by sulforhodamine B assay relative to control. The method, boiled down:
as §2

In experiment [16] the test system is OVCAR-8. The experiment is described as follows: Growth inhibition of human OVCAR-8 cells assessed as cell growth at 10 uM incubated for 48 hrs by sulforhodamine B assay relative to control. The method, boiled down: as §1
The subject of experiment [17] is CCRF-CEM. The experiment is described as follows: Growth inhibition of human CCRF-CEM cells assessed as cell growth at 10 uM incubated for 48 hrs by sulforhodamine B assay relative to control. A digest of the protocol: as §3
The subject of experiment [18] is A549. The experiment is described as follows: Growth inhibition of human A549/ATCC cells assessed as cell growth at 10 uM incubated for 48 hrs by sulforhodamine B assay relative to control. The method, boiled down:
as §3

For experiment [19], the system named is HOP-62. The experiment is described as follows: Growth inhibition of human HOP-62 cells assessed as cell growth at 10 uM incubated for 48 hrs by sulforhodamine B assay relative to control. A digest of the protocol:
as §2

Experiment [20] concerns M14. The experiment is described as follows: Growth inhibition of human M14 cells assessed as cell growth at 10 uM incubated for 48 hrs by sulforhodamine B assay relative to control. A digest of the protocol:
as §2

Take `CC1(C)CCc2cc(-c3ccn(S(=O)(=O)c4ccc(C(F)(F)F)cc4)n3)ccc2O1`: the growth at 10 µM stood at 93.5% in experiment [1]; 71.8% in experiment [2]; 83.5% in experiment [3]; 104% in [4]; 86.8% in experiment [5]; 87.4% in [6]. For the same compound, the growth at 10 µM stood at 112% in [7]; 76.7% in [8]; 89.1% in experiment [9]; 113% in experiment [10]; 76.8% in experiment [11]; 74.2% in [12]. For the same compound, the growth at 10 µM in experiment [13] was 108%; in experiment [14], 83.1%; in [15], 89.3%; in experiment [16], 90.9%; in [17], 82.8%; in [18], 79.8%. Further, the growth at 10 µM amounted to 119% in experiment [19] and 92.5% in experiment [20].

Consider `COc1ccc(S(=O)(=O)n2ccc(-c3ccc(OC(C)C)cc3)n2)cc1`, for which the growth at 10 µM in experiment [1] came out at 96.9%; in [2], 75.7%; in experiment [3], 64.1%; in [4] it was 100%; in experiment [5] it was 99.2%; in experiment [6], 87.6%. In addition, the growth at 10 µM in [7] was determined as 93%; in experiment [8], 66%; in experiment [9] it was 95.3%; in experiment [10], 100%; in experiment [11], 53.6%; in experiment [12], 48.5%. In addition, the growth at 10 µM in [13] amounted to 111%; in [14] it was 83.8%; in [15], 91%; in experiment [16], 94.6%; in experiment [17], 72.6%; in experiment [18], 86%. The growth at 10 µM is 126% in [19] and 84.5% in [20].

Take `COc1ccc(-c2ccn(S(=O)(=O)c3ccc(C)cc3)n2)cc1`: the growth at 10 µM stood at 92.5% in [1]; 79.9% in [2]; 70.9% in [3]; 95.9% in experiment [4]; 79.9% in experiment [5]; 84.2% in experiment [6]. In addition, the growth at 10 µM in experiment [7] stood at 89.2%; in experiment [8], 69.5%; in [9] it was 81.9%; in experiment [10], 94.5%; in experiment [11], 75.4%; in experiment [12] it was 63.2%. Further, the growth at 10 µM in experiment [13] turned out to be 112%; in experiment [14], 67.9%; in experiment [15], 81.5%; in experiment [16], 83.4%; in experiment [17] it was 85.7%; in [18] it was 79.7%. For the same compound, the growth at 10 µM in experiment [19] is 108%; in experiment [20], 90%.

As to `CC1(C)CCc2cc(-c3ccn(S(=O)(=O)c4ccccc4)n3)ccc2O1`, the growth at 10 µM came to 78.9% in [1]; 60% in experiment [2]; 73.3% in [3]; 85.4% in [4]; 82.7% in [5]; 64.9% in experiment [6]. For the same compound, the growth at 10 µM in experiment [7] amounted to 104%; in experiment [8] it was 62.9%; in experiment [9] it was 72.3%; in experiment [10] it was 94.1%; in [11], 10%; in [12] it was 65.4%. The growth at 10 µM was 96.1% in experiment [13]; 75.5% in [14]; 96.4% in [15]; 84.3% in [16]; 65.6% in [17]; 77.6% in [18]. Also, the growth at 10 µM in experiment [19] came out at 108%; in [20], 61%.
